Laboratory results published in ChEMBL document CHEMBL1153991, “Anthranilamide-based N,N-dialkylbenzamidines as potent and orally bioavailable factor Xa inhibitors: P4 SAR” (Bioorg Med Chem Lett, 2009).
pIC50: −log10 of the molar value. Values belong to the compound of their own block, whether it stands above or below them.

What was measured:
Coagulation factor X = Coagulation factor X (Homo sapiens, UniProt P00742); assay: Inhibition of Factor 10a
Plasma = assay: Anticoagulant activity in human plasma assessed as concentration required to double the thrombin generation time; assay type: functional
[1] = Volume of distribution in rat; assay type: ADME, organism-based; settings: in vivo
[2] = Protein binding in human plasma; assay type: ADME, cell-free; settings: read-out: PB (converted)
Method in brief: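 Plasma protein binding measured by ultrafiltration. Working solution added 1/100 to EDTA human plasma to a final 10 µM, incubated 37 °C for 30 min. Triplicate aliquots were centrifuged through filter devices for 25 min at 32 °C. Filtrate was mixed with acetonitrile containing internal standard and quantified by LC/MS/MS against standards prepared in ultrafiltered plasma.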

[3] = Oral bioavailability in Sprague-Dawley rat at 6 mg/kg; assay type: ADME, organism-based; settings: in vivo
Method in brief: (§1)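 Sprague–Dawley rats dosed 0.4 mg/kg IV and 6 mg/kg PO. Derived PK parameters: F (%), t1/2 (h), CL (mL/min/kg), Vd (L/kg).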

[4] = Half life in Sprague-Dawley rat at 0.4 mg/kg, iv and 6 mg/kg, po; assay type: ADME, organism-based; settings: in vivo; method in brief: as §1
[5] = Clearance in Sprague-Dawley rat at 0.4 mg/kg, iv and 6 mg/kg, po; assay type: ADME, organism-based; settings: in vivo; method in brief: as §1
[6] = Volume of distribution in Sprague-Dawley rat at 0.4 mg/kg, iv and 6 mg/kg, po; assay type: ADME, organism-based; settings: in vivo; method in brief: as §1
[7] = Oral bioavailability in Beagle dog at 0.5 mg/kg; assay type: ADME, organism-based, Canis lupus familiaris; settings: in vivo
Method in brief: (§2)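 Beagle dogs dosed 0.1 mg/kg IV and 0.5 mg/kg PO. Derived PK parameters: F (%), t1/2 (h), CL (mL/min/kg), Vd (L/kg).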

[8] = Clearance in Beagle dog at 0.1 mg/kg, iv and 0.5 mg/kg, po; assay type: ADME, organism-based, Canis lupus familiaris; settings: in vivo; method in brief: as §2
[9] = Volume of distribution in Beagle dog at 0.1 mg/kg, iv and 0.5 mg/kg, po; assay type: ADME, organism-based, Canis lupus familiaris; settings: in vivo; method in brief: as §2
[10] = Half life in Beagle dog at 0.1 mg/kg, iv and 0.5 mg/kg, po; settings: in vivo
[11] = Oral bioavailability in rat; assay type: ADME, organism-based; settings: in vivo
Prothrombin = Prothrombin (Homo sapiens, UniProt P00734); assay: Inhibition of thrombin
[12] = Inhibition of trypsin
[13] = target: Tissue-type plasminogen activator (Homo sapiens, UniProt P00750); assay: Inhibition of tissue plasminogen activator
Sequence of Tissue-type plasminogen activator (P00750 whole entry): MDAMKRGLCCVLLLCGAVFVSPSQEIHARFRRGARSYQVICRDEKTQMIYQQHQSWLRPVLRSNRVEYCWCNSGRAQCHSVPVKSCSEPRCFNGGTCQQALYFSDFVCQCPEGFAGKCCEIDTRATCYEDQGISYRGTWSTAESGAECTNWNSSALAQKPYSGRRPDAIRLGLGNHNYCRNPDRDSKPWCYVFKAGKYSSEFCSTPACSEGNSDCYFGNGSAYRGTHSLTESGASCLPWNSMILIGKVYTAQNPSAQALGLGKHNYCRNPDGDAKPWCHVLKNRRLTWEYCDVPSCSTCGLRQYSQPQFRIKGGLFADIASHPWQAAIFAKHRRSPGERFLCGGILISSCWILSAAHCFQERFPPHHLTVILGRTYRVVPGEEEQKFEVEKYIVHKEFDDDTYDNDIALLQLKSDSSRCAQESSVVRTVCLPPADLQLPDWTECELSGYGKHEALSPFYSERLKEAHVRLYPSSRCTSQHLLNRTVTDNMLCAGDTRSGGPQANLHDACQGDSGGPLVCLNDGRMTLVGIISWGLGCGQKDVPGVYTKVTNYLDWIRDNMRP

Plasminogen = Plasminogen (Homo sapiens, UniProt P00747); assay: Inhibition of plasmin
Sequence of Plasminogen (P00747 97-580 limits assumed): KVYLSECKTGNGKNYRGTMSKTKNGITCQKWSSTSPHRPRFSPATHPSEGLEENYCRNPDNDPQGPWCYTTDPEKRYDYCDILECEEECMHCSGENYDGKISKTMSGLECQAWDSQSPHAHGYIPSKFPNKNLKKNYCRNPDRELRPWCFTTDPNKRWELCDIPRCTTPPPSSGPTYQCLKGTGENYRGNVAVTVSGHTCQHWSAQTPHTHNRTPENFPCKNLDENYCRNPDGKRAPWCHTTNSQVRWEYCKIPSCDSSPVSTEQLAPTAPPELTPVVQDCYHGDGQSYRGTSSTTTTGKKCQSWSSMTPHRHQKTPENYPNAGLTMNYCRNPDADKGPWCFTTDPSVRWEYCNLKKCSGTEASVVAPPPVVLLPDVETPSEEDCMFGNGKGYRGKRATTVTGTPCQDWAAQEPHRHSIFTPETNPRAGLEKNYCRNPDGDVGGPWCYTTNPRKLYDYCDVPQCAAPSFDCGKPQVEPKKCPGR
Sequence of Plasminogen (P00747 581-810 limits assumed): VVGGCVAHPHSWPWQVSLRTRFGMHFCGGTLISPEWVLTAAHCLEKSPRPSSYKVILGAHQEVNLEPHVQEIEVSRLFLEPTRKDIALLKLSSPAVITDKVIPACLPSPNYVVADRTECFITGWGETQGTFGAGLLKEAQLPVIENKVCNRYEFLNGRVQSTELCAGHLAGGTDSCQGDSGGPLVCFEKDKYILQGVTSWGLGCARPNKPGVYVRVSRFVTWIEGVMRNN

[14] = Inhibition of kallikrein
[15] = target: Vitamin K-dependent protein C (Homo sapiens) (UniProt P04070); assay: Inhibition of activated protein C

Sequence of Coagulation factor X (P00742 41-179 limits assumed): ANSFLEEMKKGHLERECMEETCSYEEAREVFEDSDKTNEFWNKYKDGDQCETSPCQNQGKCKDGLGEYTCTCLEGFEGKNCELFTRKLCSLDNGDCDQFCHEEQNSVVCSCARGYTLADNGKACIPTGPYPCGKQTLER
Sequence of Coagulation factor X (P00742 235-488 limits assumed): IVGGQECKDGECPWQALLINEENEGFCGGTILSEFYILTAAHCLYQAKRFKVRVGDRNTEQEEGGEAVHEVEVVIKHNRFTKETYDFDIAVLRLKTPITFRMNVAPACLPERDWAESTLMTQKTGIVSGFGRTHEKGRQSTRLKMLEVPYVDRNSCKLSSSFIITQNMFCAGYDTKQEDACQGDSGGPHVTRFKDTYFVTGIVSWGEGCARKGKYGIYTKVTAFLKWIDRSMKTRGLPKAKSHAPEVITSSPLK

pIC50 (Coagulation factor X): 8.10
Structure (SMILES): N=C(c1ccc(C(=O)Nc2ccccc2C(=O)Nc2ccc(Cl)cn2)cc1)N1CCCC1

pIC50 (Coagulation factor X): 7.19
Structure (SMILES): CCN1CCN=C1c1ccc(C(=O)Nc2ccccc2C(=O)Nc2ccc(Cl)cn2)cc1

pIC50 (Coagulation factor X): 7.46
Structure (SMILES): N=C(NO)c1ccc(C(=O)Nc2ccccc2C(=O)Nc2ccc(Cl)cn2)cc1

pIC50 (Coagulation factor X): 7.03
Structure (SMILES): CCNC(=N)c1ccc(C(=O)Nc2ccccc2C(=O)Nc2ccc(Cl)cn2)cc1

Vd [1]: 13.6 L/kg
Structure (SMILES): N=C1OCCN1Cc1ccc(C(=O)Nc2ccc(Cl)cc2C(=O)Nc2ccc(Cl)cn2)cc1
Activity (Plasma): 0.56 µM

pIC50 (Coagulation factor X): 7.70
fraction unbound [2]: 0.18
bioavailability [3]: 22%
half-life [4]: > 6 h
clearance [5]: 7.1 mL/min/kg
Vd [6]: 3.7 L/kg
bioavailability [7]: 50%
clearance [8]: 49.6 mL/min/kg
Vd [9]: 9.2 L/kg
half-life [10]: 2.2 h
Structure (SMILES): CN1CCN=C1c1ccc(C(=O)Nc2ccccc2C(=O)Nc2ccc(Cl)cn2)cc1
Activity (Plasma): 1.1 µM

pIC50 (Coagulation factor X): 8.10
Structure (SMILES): N=C(c1ccc(C(=O)Nc2ccccc2C(=O)Nc2ccc(Cl)cn2)cc1)N1CCC1

pIC50 (Coagulation factor X): 8.52
fraction unbound [2]: 0.11
bioavailability [3]: 18%
half-life [4]: 6 h
clearance [5]: 32.2 mL/min/kg
Vd [6]: 16.7 L/kg
Structure (SMILES): N=C(c1ccc(C(=O)Nc2ccccc2C(=O)Nc2ccc(Cl)cn2)cc1)N1CCCCC1
Activity (Plasma): 0.36 µM

bioavailability [11]: 35%
Structure (SMILES): NS(=O)(=O)c1ccccc1-c1ccc(C(=O)Nc2ccccc2C(=O)Nc2ccc(Cl)cn2)cc1
Activity (Plasma): >5 µM

pIC50 (Coagulation factor X): 7.92
Structure (SMILES): N=C(c1ccc(C(=O)Nc2ccccc2C(=O)Nc2ccc(Cl)cn2)cc1)N1CCSCC1

pIC50 (Coagulation factor X): 6.65
Structure (SMILES): O=C(Nc1ccccc1C(=O)Nc1ccc(Cl)cn1)c1ccc(C2=NCCCN2)cc1

fraction unbound [2]: 0.27
half-life [4]: 4.3 h
clearance [5]: 16.8 mL/min/kg
Vd [6]: 6.3 L/kg
bioavailability [7]: 69%
clearance [8]: 45.7 mL/min/kg
Vd [9]: 13.7 L/kg
half-life [10]: 3.5 h
Structure (SMILES): CN(C)C(=N)c1ccc(C(=O)Nc2ccccc2C(=O)Nc2ccc(Cl)cn2)cc1
Activity (Plasma): 0.54 µM

pIC50 (Coagulation factor X): 6.50
Structure (SMILES): O=C(Nc1ccccc1C(=O)Nc1ccc(Cl)cn1)c1ccc(C2=NCCN2)cc1

pIC50 (Coagulation factor X): 6.59
Structure (SMILES): N=C(c1ccc(C(=O)Nc2ccccc2C(=O)Nc2ccc(Cl)cn2)cc1)N1CCS(=O)(=O)CC1

pIC50 (Coagulation factor X): 8.15
Structure (SMILES): N=C(c1ccc(C(=O)Nc2ccccc2C(=O)Nc2ccc(Cl)cn2)cc1)N1CCOCC1

pIC50 (Coagulation factor X): 8.22
Structure (SMILES): CCN(C)C(=N)c1ccc(C(=O)Nc2ccccc2C(=O)Nc2ccc(Cl)cn2)cc1

bioavailability [11]: < 1%
Structure (SMILES): N=C1NCCN1Cc1ccc(C(=O)Nc2ccc(Cl)cc2C(=O)Nc2ccc(Cl)cn2)cc1
Activity (Plasma): 0.58 µM

pIC50 (Coagulation factor X): 8.05
Structure (SMILES): CCCN(C)C(=N)c1ccc(C(=O)Nc2ccccc2C(=O)Nc2ccc(Cl)cn2)cc1

pIC50 (Coagulation factor X): 7.60
Structure (SMILES): N=C(NN)c1ccc(C(=O)Nc2ccccc2C(=O)Nc2ccc(Cl)cn2)cc1

pIC50 (Coagulation factor X): 6.15
Structure (SMILES): CN1CCN(C(=N)c2ccc(C(=O)Nc3ccccc3C(=O)Nc3ccc(Cl)cn3)cc2)CC1

pIC50 (Coagulation factor X): 7.11
Structure (SMILES): CN1CCCN=C1c1ccc(C(=O)Nc2ccccc2C(=O)Nc2ccc(Cl)cn2)cc1

pIC50 (Coagulation factor X): 7.42
Structure (SMILES): N=C(c1ccc(C(=O)Nc2ccccc2C(=O)Nc2ccc(Cl)cn2)cc1)N1CCNCC1

pIC50 (Coagulation factor X): 7.52
Structure (SMILES): CN(C)NC(=N)c1ccc(C(=O)Nc2ccccc2C(=O)Nc2ccc(Cl)cn2)cc1

pIC50 (Coagulation factor X): 8.00
Structure (SMILES): CCN(CC)C(=N)c1ccc(C(=O)Nc2ccccc2C(=O)Nc2ccc(Cl)cn2)cc1

pIC50 (Coagulation factor X): 7.64
Structure (SMILES): CNC(=N)c1ccc(C(=O)Nc2ccccc2C(=O)Nc2ccc(Cl)cn2)cc1

pIC50 (Coagulation factor X): 6.54
Structure (SMILES): CONC(=N)c1ccc(C(=O)Nc2ccccc2C(=O)Nc2ccc(Cl)cn2)cc1

pIC50 (Coagulation factor X): 8.40
bioavailability [11]: < 5%
pIC50 (Prothrombin): < 5.00
pIC50 [12]: < 5.00
pIC50 [13]: < 5.00
pIC50 (Plasminogen): < 5.00
pIC50 [14]: 5.31
pIC50 [15]: < 5.00
Structure (SMILES): N=C(N)c1ccc(C(=O)Nc2ccccc2C(=O)Nc2ccc(Cl)cn2)cc1
